Data reported in ChEMBL document CHEMBL1134468 (J Med Chem, 2001).
Where a SMILES comes first, the peptide text is derived from it. The star is where a group is joined. Argψ(CH2NH)TyrNH2 = N=C(N)NCCC[C@@H](CN[C@@H](Cc1ccc(O)cc1)C(N)=O)N*

Assays:
[1] = target: T1, Neuropeptide Y receptor type 4 (Homo sapiens, UniProt P50391); experiment: Agonist potency for the inhibition of Forskolin stimulated cAMP synthesis in cells expressing cloned Y4 receptors; no effect means no agonist activity at <20 000 nM; type: functional
Outline: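 Inhibition of forskolin-driven cAMP synthesis in cells expressing the Y4 receptor, with PP run as the reference control.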

[2] = target: T2, Neuropeptide Y receptor type 2 (Homo sapiens, UniProt P49146); experiment: Agonist potency for the inhibition of Forskolin stimulated cAMP synthesis in cells expressing cloned Y2 receptors; no effect means no agonist activity at <20 000 nM; type: functional
T2 sequence (P49146 whole entry): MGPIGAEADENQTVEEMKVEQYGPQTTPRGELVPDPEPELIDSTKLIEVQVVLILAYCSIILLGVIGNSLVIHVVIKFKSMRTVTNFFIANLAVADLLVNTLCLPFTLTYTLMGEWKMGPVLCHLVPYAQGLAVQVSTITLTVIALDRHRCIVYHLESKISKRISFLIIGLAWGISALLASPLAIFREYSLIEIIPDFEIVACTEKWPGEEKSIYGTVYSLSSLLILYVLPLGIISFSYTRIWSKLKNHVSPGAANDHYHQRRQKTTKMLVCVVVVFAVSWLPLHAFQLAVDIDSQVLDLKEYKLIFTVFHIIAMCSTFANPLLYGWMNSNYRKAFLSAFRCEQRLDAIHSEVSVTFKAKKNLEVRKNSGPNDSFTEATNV

[3] = target: T3, Neuropeptide Y receptor type 5 (Homo sapiens, UniProt Q15761); experiment: Agonist potency for the inhibition of Forskolin stimulated cAMP synthesis in cells expressing cloned Y5 receptors; no effect means no agonist activity at <20 000 nM; type: functional
T3 sequence (Q15761 whole entry): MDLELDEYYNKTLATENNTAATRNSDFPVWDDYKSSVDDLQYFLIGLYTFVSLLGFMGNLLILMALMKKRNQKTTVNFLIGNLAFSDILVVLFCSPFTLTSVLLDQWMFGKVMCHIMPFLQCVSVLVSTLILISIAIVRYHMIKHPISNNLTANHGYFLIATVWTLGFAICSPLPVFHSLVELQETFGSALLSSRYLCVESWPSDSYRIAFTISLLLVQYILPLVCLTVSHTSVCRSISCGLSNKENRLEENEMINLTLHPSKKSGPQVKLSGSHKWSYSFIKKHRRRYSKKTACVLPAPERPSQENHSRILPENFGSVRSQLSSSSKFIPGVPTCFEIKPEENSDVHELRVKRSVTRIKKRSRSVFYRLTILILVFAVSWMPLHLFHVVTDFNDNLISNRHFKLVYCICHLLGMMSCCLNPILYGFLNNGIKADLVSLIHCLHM

[4] = target: T3, Neuropeptide Y receptor type 5; experiment: Affinity for cloned Y5 receptor using [125I]PYY as radioligand
[5] = target: T2, Neuropeptide Y receptor type 2; experiment: Affinity for cloned Y2 receptor using [125I]PYY as radioligand
[6] = target: T4, Neuropeptide Y receptor type 1 (Homo sapiens, UniProt P25929); experiment: Affinity for cloned Y1 receptor using [125I]PYY as radioligand
T4 sequence (P25929 whole entry): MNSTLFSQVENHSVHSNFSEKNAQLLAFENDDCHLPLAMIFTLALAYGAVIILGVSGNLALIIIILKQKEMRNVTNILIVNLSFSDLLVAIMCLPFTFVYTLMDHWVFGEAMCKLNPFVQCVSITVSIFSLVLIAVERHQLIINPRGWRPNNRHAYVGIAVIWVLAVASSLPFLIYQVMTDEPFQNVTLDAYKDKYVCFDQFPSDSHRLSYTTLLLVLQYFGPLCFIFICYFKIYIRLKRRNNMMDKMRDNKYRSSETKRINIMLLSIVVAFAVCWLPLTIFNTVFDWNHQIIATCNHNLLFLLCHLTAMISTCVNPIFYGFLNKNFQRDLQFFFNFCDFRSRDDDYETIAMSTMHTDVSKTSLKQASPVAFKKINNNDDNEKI

[7] = target: T1, Neuropeptide Y receptor type 4; experiment: (§1) Affinity for cloned Y4 receptor using [125I]PP as radioligand
Outline: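 Displacement binding with 125I-PP as tracer in cells expressing the Y4 receptor; PP served as the reference control.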

[8] = target: T5, Neuropeptide Y receptor type 1 (Homo sapiens) (UniProt P25929); experiment: Antagonist potency for the inhibition of Forskolin stimulated cAMP synthesis in cells expressing cloned Y1 receptors; type: functional
T5 sequence (whole entry): T4 sequence (P25929 whole entry)

[9] = Selectivity ratio of Y1/Y2/Y4/Y5; 1/3840/120/2450
[10] = target: T1, Neuropeptide Y receptor type 4; experiment: as §1; remark: listed apart in the source
[11] = target: T5, Neuropeptide Y receptor type 1 (Homo sapiens); experiment: Selectivity ratio of Y1/Y2/Y4/Y5; 1/2/1/200

T1 sequence (P50391 whole entry): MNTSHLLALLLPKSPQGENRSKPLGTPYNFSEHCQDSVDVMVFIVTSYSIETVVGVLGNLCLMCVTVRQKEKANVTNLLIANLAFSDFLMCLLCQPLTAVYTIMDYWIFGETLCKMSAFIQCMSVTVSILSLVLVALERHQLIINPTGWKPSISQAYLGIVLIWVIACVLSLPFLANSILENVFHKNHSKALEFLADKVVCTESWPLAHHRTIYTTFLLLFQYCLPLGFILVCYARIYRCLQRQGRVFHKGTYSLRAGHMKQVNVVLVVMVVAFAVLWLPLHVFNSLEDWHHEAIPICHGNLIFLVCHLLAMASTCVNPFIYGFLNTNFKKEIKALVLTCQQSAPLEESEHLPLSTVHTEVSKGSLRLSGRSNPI

Row | Ki [4] [nM] | Ki [5] [nM] | Ki [6] [nM] | Ki [7] [nM] | Kb [8] [nM] | Compound | further results
1 | 662 | 1040 | 0.27 | 33.4 | – | CC[C@H](C)[C@H](N)C(=O)N[C@H]1CCC(=O)NC[C@@H](C(=O)N[C@@H](Cc2ccc(O)cc2)C(=O)N[C@@H](CCCN=C(N)N)C(=O)N[C@@H](CC(C)C)C(=O)N[C@@H](CCCN=C(N)N)C(=O)N[C@@H](Cc2ccc(O)cc2)C(=O)OC)NC(=O)[C@@H]2CCCN2C(=O)[C@@H](NC(=O)[C@@H](N)[C@@H](C)CC)CCC(=O)NC[C@@H](C(=O)N[C@@H](Cc2ccc(O)cc2)C(=O)N[C@@H](CCCN=C(N)N)C(=O)N[C@@H](CC(C)C)C(=O)N[C@@H](CCCN=C(N)N)C(=O)N[C@@H](Cc2ccc(O)cc2)C(=O)OC)NC(=O)[C@@H]2CCCN2C1=O | EC50 [1]: Not Active; EC50 [2]: Not Active; EC50 [3]: Not Active
2 | – | – | – | – | 0.79 | CC[C@H](C)[C@H](N)C(=O)N[C@@H](CC(N)=O)C(=O)N1CCC[C@H]1C(=O)N[C@@H](CSSC[C@@H](NC(=O)[C@@H]1CCCN1C(=O)[C@H](CC(N)=O)NC(=O)[C@@H](N)[C@@H](C)CC)C(=O)N[C@@H](Cc1ccc(O)cc1)C(=O)N[C@@H](CCCN=C(N)N)C(=O)N[C@@H](CC(C)C)C(=O)N[C@@H](CCCN=C(N)N)CN[C@@H](Cc1ccc(O)cc1)C(N)=O)C(=O)N[C@@H](Cc1ccc(O)cc1)C(=O)N[C@@H](CCCN=C(N)N)C(=O)N[C@@H](CC(C)C)C(=O)N[C@@H](CCCN=C(N)N)CN[C@@H](Cc1ccc(O)cc1)C(N)=O | –
3 | – | – | – | – | 0.19 | CC[C@H](C)[C@H](N)C(=O)N[C@H]1CCC(=O)NC[C@@H](C(=O)N[C@@H](Cc2ccc(O)cc2)C(=O)N[C@@H](CCCN=C(N)N)C(=O)N[C@@H](CC(C)C)C(=O)N[C@@H](CCCN=C(N)N)C(=O)N[C@@H](Cc2ccc(O)cc2)C(=O)OC)NC(=O)[C@@H]2CCCN2C(=O)[C@H](NC(=O)[C@@H](N)[C@@H](C)CC)CCC(=O)NC[C@H](C(=O)N[C@@H](Cc2ccc(O)cc2)C(=O)N[C@@H](CCCN=C(N)N)C(=O)N[C@@H](CC(C)C)C(=O)N[C@@H](CCCN=C(N)N)C(=O)N[C@@H](Cc2ccc(O)cc2)C(=O)OC)NC(=O)[C@@H]2CCCN2C1=O | Selectivity [9]: Y1/Y4/Y5/Y2
4 | > 1000 | 11.3 | 5 | – | – | H-INPIYRLRY-NH2 | Ki [10]: 5.8 nM; Selectivity [11]: Y1/Y4/Y2/Y5
5 | 464 | 1120 | 4.8 | 99 | – | CC[C@H](C)[C@H](N)C(=O)N[C@@H](CC(N)=O)C(=O)N1CCC[C@H]1C(=O)N[C@@H](CSSC[C@H](NC(=O)[C@@H]1CCCN1C(=O)[C@H](CC(N)=O)NC(=O)[C@@H](N)[C@@H](C)CC)C(=O)N[C@@H](Cc1ccc(O)cc1)C(=O)N[C@@H](CCCN=C(N)N)C(=O)N[C@@H](CC(C)C)C(=O)N[C@@H](CCCN=C(N)N)C(=O)N[C@@H](Cc1ccc(O)cc1)C(=O)OC)C(=O)N[C@@H](Cc1ccc(O)cc1)C(=O)N[C@@H](CCCN=C(N)N)C(=O)N[C@@H](CC(C)C)C(=O)N[C@@H](CCCN=C(N)N)C(=O)N[C@@H](Cc1ccc(O)cc1)C(=O)OC | EC50 [1]: Not Active; EC50 [2]: Not Active; EC50 [3]: Not Active

More lines, now with the values behind:

Row | Compound | Ki [4] [nM] | Ki [5] [nM] | Ki [6] [nM] | Ki [7] [nM] | Kb [8] [nM] | further results
6 | CC[C@H](C)[C@H](N)C(=O)N[C@H]1CCC(=O)NC[C@@H](C(=O)N[C@@H](Cc2ccc(O)cc2)C(=O)N[C@@H](CCCN=C(N)N)C(=O)N[C@@H](CC(C)C)C(=O)N[C@@H](CCCN=C(N)N)CN[C@@H](Cc2ccc(O)cc2)C(N)=O)NC(=O)[C@@H]2CCCN2C(=O)[C@H](NC(=O)[C@@H](N)[C@@H](C)CC)CCC(=O)NC[C@H](C(=O)N[C@@H](Cc2ccc(O)cc2)C(=O)N[C@@H](CCCN=C(N)N)C(=O)N[C@@H](CC(C)C)C(=O)N[C@@H](CCCN=C(N)N)CN[C@@H](Cc2ccc(O)cc2)C(N)=O)NC(=O)[C@@H]2CCCN2C1=O | – | – | – | – | 0.58 | –
7 | CC[C@H](C)[C@H](N)C(=O)N[C@@H](CC(N)=O)C(=O)N1CCC[C@H]1C(=O)N[C@@H](CSSC[C@H](NC(=O)[C@@H]1CCCN1C(=O)[C@H](CC(N)=O)NC(=O)[C@@H](N)[C@@H](C)CC)C(=O)N[C@@H](Cc1ccc(O)cc1)C(=O)N[C@@H](CCCN=C(N)N)C(=O)N[C@@H](CC(C)C)C(=O)N[C@@H](CCCN=C(N)N)CN[C@@H](Cc1ccc(O)cc1)C(N)=O)C(=O)N[C@@H](Cc1ccc(O)cc1)C(=O)N[C@@H](CCCN=C(N)N)C(=O)N[C@@H](CC(C)C)C(=O)N[C@@H](CCCN=C(N)N)CN[C@@H](Cc1ccc(O)cc1)C(N)=O | – | – | – | – | – | EC50 [1]: Not Active; EC50 [2]: Not Active; EC50 [3]: Not Active
8 | CC[C@H](C)[C@H](N)C(=O)N[C@@H](CC(N)=O)C(=O)N1CCC[C@H]1C(=O)N[C@@H](CSSC[C@@H](NC(=O)[C@@H]1CCCN1C(=O)[C@H](CC(N)=O)NC(=O)[C@@H](N)[C@@H](C)CC)C(=O)N[C@@H](Cc1ccc(O)cc1)C(=O)N[C@@H](CCCN=C(N)N)C(=O)N[C@@H](CC(C)C)C(=O)N[C@@H](CCCN=C(N)N)C(=O)N[C@@H](Cc1ccc(O)cc1)C(=O)OC)C(=O)N[C@@H](Cc1ccc(O)cc1)C(=O)N[C@@H](CCCN=C(N)N)C(=O)N[C@@H](CC(C)C)C(=O)N[C@@H](CCCN=C(N)N)C(=O)N[C@@H](Cc1ccc(O)cc1)C(=O)OC | – | – | – | – | 2.3 | –
9 | CC[C@H](C)[C@H](N)C(=O)N[C@@H](CC(N)=O)C(=O)N1CCC[C@H]1C(=O)N[C@@H](CSSC[C@H](NC(=O)[C@@H]1CCCN1C(=O)[C@H](CC(N)=O)NC(=O)[C@@H](N)[C@@H](C)CC)C(=O)N[C@@H](Cc1ccc(O)cc1)C(=O)N[C@@H](CCCNC(=N)N)C(=O)N[C@@H](CC(C)C)C(=O)N[C@@H](CCCNC(=N)N)CN[C@@H](Cc1ccc(O)cc1)C(N)=O)C(=O)N[C@@H](Cc1ccc(O)cc1)C(=O)N[C@@H](CCCNC(=N)N)C(=O)N[C@@H](CC(C)C)C(=O)N[C@@H](CCCNC(=N)N)CN[C@@H](Cc1ccc(O)cc1)C(N)=O | 2340 | 822 | 2.3 | 65 | – | –
10 | CC[C@H](C)[C@H](N)C(=O)N[C@@H](CC(N)=O)C(=O)N1CCC[C@H]1C(=O)N[C@H](C(=O)N[C@@H](Cc1ccc(O)cc1)C(=O)N[C@@H](CCCNC(=N)N)C(=O)N[C@@H](CC(C)C)C(=O)N[C@@H](CCCNC(=N)N)CN[C@@H](Cc1ccc(O)cc1)C(N)=O)[C@@H](C)CC (H-INPIYRL-{Argψ(CH2NH)TyrNH2}) | 5080 | 1650 | 34.8 | – | – | Ki [10]: 3740 nM
11 | CC[C@H](C)[C@H](N)C(=O)N[C@@H](CC(N)=O)C(=O)N1CCC[C@H]1C(=O)N[C@H](C(=O)N[C@@H](Cc1ccc(O)cc1)C(=O)N[C@@H](CCCNC(=N)N)C(=O)N[C@@H](CC(C)C)C(=O)N[C@@H](CCCNC(=N)N)C(=O)N[C@@H](Cc1ccc(O)cc1)C(=O)OC)[C@@H](C)CC (H-INPIYRLRY-OMe) | 7100 | 1420 | 25.7 | – | – | Ki [10]: 2400 nM
12 | CC[C@H](C)[C@H](N)C(=O)N[C@H]1CCC(=O)NC[C@@H](C(=O)N[C@@H](Cc2ccc(O)cc2)C(=O)N[C@@H](CCCNC(=N)N)C(=O)N[C@@H](CC(C)C)C(=O)N[C@@H](CCCNC(=N)N)CN[C@@H](Cc2ccc(O)cc2)C(N)=O)NC(=O)[C@@H]2CCCN2C(=O)[C@@H](NC(=O)[C@@H](N)[C@@H](C)CC)CCC(=O)NC[C@@H](C(=O)N[C@@H](Cc2ccc(O)cc2)C(=O)N[C@@H](CCCNC(=N)N)C(=O)N[C@@H](CC(C)C)C(=O)N[C@@H](CCCNC(=N)N)CN[C@@H](Cc2ccc(O)cc2)C(N)=O)NC(=O)[C@@H]2CCCN2C1=O | 7890 | 624 | 0.46 | 65.5 | – | –
